Source: article PMC9847367 (European Journal of Medicinal Chemistry, 2023)
Where a name gives a salt, the structure may show the parent alone.

Assays:
SARS-CoV-2 3CL^pro = SARS-CoV-2 3CL^pro (Severe acute respiratory syndrome coronavirus 2, UniProt P0DTD1); assay type: biochemical
chymotrypsin = chymotrypsin (Bos taurus, UniProt P00766); test: Enzymatic selectivity assay against chymotrypsin; assay type: biochemical
Summary of the method: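 Bovine chymotrypsin (5 nM final) was preincubated for 10 min with serial dilutions of test compound in phosphate-buffered saline, pH 7.4. The reaction was started with N-succinyl-AAPF-AMC (10 μM final). Fluorescence (ex 380 nm/em 460 nm) was read every 1 min for 10 min. Reaction rates relative to DMSO controls gave the inhibition profiles.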

SMILES | inhibitory activity with the addition of 4 mM DTT (SARS-CoV-2 3CL^pro) | IC50 (chymotrypsin) [µM]
C/N=c1\nc(-c2ccc(F)cc2)n(-c2ccccc2)s1 [6g, 3-(4-fluorophenyl)-N-methyl-2-phenyl-1,2,4-thiadiazol-5(2H)-imine hydrobromide salt] | lost their inhibitory activity | > 100
C/N=c1\nc(-c2ccccc2)n(-c2ccccc2)s1 [6a, N-methyl-2,3-diphenyl-1,2,4-thiadiazol-5(2H)-imine hydrobromide salt] | lost their inhibitory activity | > 100
